# Experimental data reported in ChEMBL document CHEMBL2331249, “Cytotoxicity of lapachol, β-lapachone and related synthetic 1,4-naphthoquinones against oesophageal cancer cells” (Eur J Med Chem, 2013).
# Active and inactive are the calls of the source. The calls are words filed in the database; no cut-off is given here.
# Key:
# NIH3T3 = assay: Cytotoxicity against mouse NIH/3T3 cells after 96 hrs by MTT assay; assay type: cell-based; details: for Activity: mouse, nih3t3, 96 h; for IC50: Mus musculus, NIH3T3, 96 h
# Outline: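 NIH3T3 fibroblasts kept in DMEM with 10% heat-inactivated FCS plus penicillin/streptomycin/amphotericin at 37 °C, 9% CO2. Seeded at 1000 cells/well overnight, then exposed to 0, 10, 100, 1 000 and 10 000 nM or vehicle (0.02% v/v) for 96 h.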
# [1] = Cytotoxicity against human WHCO1 cells after 48 hrs by MTT assay; details: WHCO1, 48 h
# [2] = Ratio of cisplatin IC50 to compound IC50 for human WHCO1 cells after 48 hrs by MTT assay
# WHCO1 [3] = assay: Induction of apoptosis in human WHCO1 cells assessed as increase in c-jun level after 6 to 24 hrs by MTT assay; assay type: functional, cell-based; details: in the assay text read “by Western blot analysis” for “by MTT assay”
# Outline: (§1)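 Western blot of WHCO1 cells given varying concentrations for 6, 24 and 48 h, protein extracted at each time point. PARP cleavage to […] 85 kDa fragments taken as the apoptosis marker; c-Jun levels probed on the same blots.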
# WHCO1 [4] = assay: Induction of apoptosis in human WHCO1 cells assessed as PARP cleavage at 5 to 10 uM after 6 to 48 hrs by MTT assay; assay type: functional, cell-based; details: in the assay text read “by Western blot analysis” for “by MTT assay”; outline: as §1
# WHCO1 [5] = assay: Induction of apoptosis in human WHCO1 cells assessed as PARP cleavage at 20 uM after 6 to 48 hrs by MTT assay; assay type: functional, cell-based; details: in the assay text read “by Western blot analysis” for “by MTT assay”; outline: as §1
# [6] = Ratio of cisplatin IC50 to compound IC50 for human WHCO1 cells after 24 hrs by MTT assay; assay type: functional
# [7] = Cytotoxicity against human WHCO1 cells after 24 hrs by MTT assay; assay type: functional, cell-based; details: WHCO1, 24 h
Compound,IC50 [1] [µM],Ratio IC50 [2],further results
O=C1C=C(C(O)c2cccc(Cl)c2)C(=O)c2ccccc21 (stereo not given),7.3,2,Activity (NIH3T3): Non-toxic
CC(C)=CCC1=C(O)C(=O)c2ccccc2C1=O [LAPACHOL],24.1,–,–
O=C(CCc1ccccc1)C1=CC(=O)c2ccccc2C1=O,83.7,–,–
CC1(C)CC2=C(O1)c1ccccc1C(=O)C2=O [NOR-BETA-LAPACHONE],2.4,7,–
O=C1C=C(C(O)c2ccc(F)cc2)C(=O)c2ccccc21 (stereo not given),5.1,2,IC50 (NIH3T3): 11.7 µM
O=C(C1=CC(=O)c2ccccc2C1=O)c1ccccc1,63.4,–,–
CC1(C)CCC2=C(O1)c1ccccc1C(=O)C2=O [LAPACHONE],1.6,10,–
O=C1C=C(C(O)c2cccc(F)c2)C(=O)c2ccccc21 (stereo not given),5.5,2,IC50 (NIH3T3): 82 µM
O=C1C=C(C(O)CCc2ccccc2)C(=O)c2ccccc21 (stereo not given),4.8,2,–
O=C1C=C([C@@H](O)c2ccccc2)C(=O)c2ccccc21,3.8,–,Activity (WHCO1 [3]): Dose-dependent effect; Activity (WHCO1 [4]): inactive; Activity (WHCO1 [5]): Active
O=C1C=C(c2ccccc2)C(=O)c2ccccc21,11.7,2,–
C=CC(O)C1=CC(=O)c2ccccc2C1=O (stereo not given),4.3,–,–
O=C(C1=CC(=O)c2ccccc2C1=O)c1ccc(F)cc1,74.9,–,–
O=C(C1=CC(=O)c2ccccc2C1=O)c1cccc(F)c1,94.8,–,–
Cc1cc(Cl)ccc1C(O)C1=CC(=O)c2ccccc2C1=O (stereo not given),3.4,2,IC50 (NIH3T3): 7.4 µM
Cc1cc(Cl)ccc1C(=O)C1=CC(=O)c2ccccc2C1=O,50.4,–,–

Compound,IC50 [1] [µM],Ratio IC50 [2],further results
CC(C)=CCC1=CC(=O)c2ccccc2C1=O [DEOXYLAPACHOL],15,–,–
O=C1C=C(C(O)c2ccc(Cl)cc2)C(=O)c2ccccc21 (stereo not given),3,2,Activity (NIH3T3): Non-toxic
CC1(C)CCC2=C(O1)C(=O)c1ccccc1C2=O [ALPHA-LAPACHONE],28.7,–,–
CC1(C)OC2=C(CC1Br)C(=O)C(=O)c1ccccc12 (stereo not given),1.8,9,–
O=C1C=C(Cc2ccccc2)C(=O)c2ccccc21,21.6,–,–
CC1(C)OC2=C(CC1O)C(=O)C(=O)c1ccccc12 (stereo not given),6.5,2,–
O=C1C=C(C(O)c2ccc3ccccc3c2)C(=O)c2ccccc21 (stereo not given),–,–,Ratio IC50 [6]: 2; IC50 [7]: 2.4 µM
CC(O)C1=CC(=O)c2ccccc2C1=O (stereo not given),6.4,–,–
O=C(C1=CC(=O)c2ccccc2C1=O)c1ccc(Cl)cc1,72.9,–,–
O=C1C=C(C(O)c2ccccc2)C(=O)c2ccccc21 (racemic),3.9,11,Activity (WHCO1 [3]): Dose-dependent effect; Activity (WHCO1 [4]): inactive; Activity (WHCO1 [5]): Active; Activity (NIH3T3): Non-toxic
O=C1C=C(C(O)c2ccoc2)C(=O)c2ccccc21 (stereo not given),10.9,2,–
O=C(C1=CC(=O)c2ccccc2C1=O)c1ccoc1,96.9,–,–
O=C(C1=CC(=O)c2ccccc2C1=O)c1cccc(Cl)c1,94.8,–,–
O=C1C=C([C@H](O)c2ccccc2)C(=O)c2ccccc21,4.3,–,Activity (WHCO1 [3]): Dose-dependent effect; Activity (WHCO1 [4]): inactive; Activity (WHCO1 [5]): Active
CC(C)=CC(O)C1=CC(=O)c2ccccc2C1=O (stereo not given),5.2,–,–
